Experimental data: ChEMBL document CHEMBL2163278, “α-Substituted β-oxa isosteres of fosmidomycin: synthesis and biological evaluation” (J Med Chem, 2012)

What was measured:
Plasmodium falciparum [1] = test: Antiplasmodial activity against chloroquine-sensitive Plasmodium falciparum 3D7 incubated for 3 days by HRP2 detection based ELISA method; type: functional, organism-based; settings: 3D7, 72 h
How it was run: (§1)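 P. falciparum in continuous in vitro culture, growth inhibition assay. Each compound was tested in 12 serial dilutions, in duplicate. IC50 is the mean of at least two independent experiments.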

[2] = Inhibition of recombinant Plasmodium falciparum recombinant IspC using […]1-Deoxy-D-xylulose 5-phosphate substrate by photometric assay
How it was run: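 Enzyme IC50 from nonlinear regression of inhibition data; mean ± SD from nine or more data points.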

Plasmodium falciparum [3] = test: Antiplasmodial activity against chloroquine-resistant Plasmodium falciparum Dd2 incubated for 3 days by HRP2 detection based ELISA method; type: functional, organism-based; settings: Dd2, 72 h; how it was run: as §1

| SMILES | IC50 (Plasmodium falciparum [1]) [µM] | IC50 [2] [µM] | IC50 (Plasmodium falciparum [3]) [µM] |
| --- | --- | --- | --- |
| Cc1ccc(C(OCC(=O)NO)P(=O)(O)O)cc1 (stereo not given) | > 50 | 1.8 |  |
| CCNC(=O)ON(C)C(=O)COC(c1ccc(F)c(F)c1)P(=O)(OCOC(=O)C(C)(C)C)OCOC(=O)C(C)(C)C (stereo not given) | 0.031 |  | 0.022 |
| CCOC(=O)ON(C)C(=O)COC(c1ccc(F)c(F)c1)P(=O)(OCOC(=O)C(C)(C)C)OCOC(=O)C(C)(C)C (stereo not given) | 0.023 |  | 0.019 |
| O=CN(O)CCCP(=O)(O)O [FOSMIDOMYCIN SODIUM] | 0.88 |  | 0.81 |
| O=C(COC(c1ccc(F)cc1F)P(=O)(O)O)NO (stereo not given) | > 50 | 1.7 |  |
| O=C(COC(c1ccccc1)P(=O)(O)O)NO (stereo not given) | > 50 | 1.5 |  |
| Cc1ccc(C(CCC(=O)N(C)O)P(=O)(O)O)cc1 (stereo not given) |  | 0.014 |  |
| CN(O)C(=O)COC(c1ccc(F)cc1)P(=O)(O)O (stereo not given) | 0.48 | 0.027 | 0.35 |
| CN(O)C(=O)COC(c1ccc(F)cc1F)P(=O)(O)O (stereo not given) | 1.3 | 0.065 | 1.2 |
| CN(O)C(=O)COC(c1ccc(F)c(F)c1)P(=O)(O)O (stereo not given) | 0.54 | 0.012 | 0.13 |
| CN(O)C(=O)COC(c1ccccc1)P(=O)(O)O (stereo not given) | 1.2 | 0.037 | 0.7 |
| CCN(O)C(=O)COC(c1ccccc1)P(=O)(O)O (stereo not given) | 8.1 | 0.21 | 3.8 |
| Cc1ccc(C(OCC(=O)N(C)O)P(=O)(O)O)cc1 (stereo not given) | 0.18 | 0.025 | 0.19 |
| CN(O)C(=O)CCC(c1ccccc1)P(=O)(O)O (stereo not given) |  | 0.0031 |  |
| CN(O)C(=O)COC(c1ccc(F)c(F)c1)P(=O)(OCOC(=O)C(C)(C)C)OCOC(=O)C(C)(C)C (stereo not given) | 0.013 |  | 0.022 |
| CN(O)C(=O)COC(c1cccc2ccccc12)P(=O)(O)O (stereo not given) | 0.52 | 0.039 | 0.35 |
| CN(O)C(=O)COC(c1ccc(Cl)c(Cl)c1)P(=O)(O)O (stereo not given) | 0.24 | 0.014 | 0.14 |
